# According to ChEMBL document CHEMBL1125112, “Antitumor imidazotetrazines. 20. Preparation of the 8-acid derivative of mitozolomide and its utility in the preparation of active antitumor agents” (1990):
# Columns and labels:
# L1210 [1] = assay: In vivo antitumor activity against the L1210 leukemia cell line in mouse species B6D2F1 after intraperitoneal administration (inoculum cells-10E5,ip) at the dose of 200 mg/kg; type: functional
# L1210 [2] = assay: In vivo antitumor activity against the L1210 leukemia cell line in mouse species B6D2F1 after intraperitoneal administration (inoculum cells-10E5,ip) at the dose of 50 mg/kg; type: functional
# L1210 [3] = assay: In vivo antitumor activity against the L1210 leukemia cell line in mouse species B6D2F1 after intraperitoneal administration (inoculum cells-10E5,ip) at the dose of 100 mg/kg; type: functional
# L1210 [4] = assay: In vivo antitumor activity against the L1210 leukemia cell line in mouse species B6D2F1 after intraperitoneal administration (inoculum cells-10E5,ip) at the dose of 100 mg/kg on 7th day; type: functional
# L1210 [5] = assay: In vivo antitumor activity against the L1210 leukemia cell line in mouse species B6D2F1 after intraperitoneal administration (inoculum cells-10E5,ip) at the dose of 200 mg/kg on 7th day; type: functional
# L1210 [6] = assay: In vivo antitumor activity against the L1210 leukemia cell line in mouse species B6D2F1 after intraperitoneal administration (inoculum cells-10E5,ip) at the dose of 50 mg/kg on 7th day; type: functional
# TLX-5 [7] = assay: In vivo antitumor activity against the TLX5 lymphoma cell line in mouse species CBA/CA after intraperitoneal administration (inoculum cells-2x10E5,sc) at the dose of 10 mg/kg; type: functional
# TLX-5 [8] = assay: (§1) In vivo antitumor activity against the TLX5 lymphoma cell line in mouse species CBA/CA after intraperitoneal administration (inoculum cells-2x10E5,sc) at the dose of 160 mg/kg; type: functional
# How it was run: (§2)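 CBA/CA mice were inoculated with 2 × 10^5 TLX5 lymphoma cells. Drug given intraperitoneally in 10% Me2SO in arachis oil, 5 mice per dose, and the experiment lasted 60 days. Survivors at 60 days were recorded. T/C % = mean death day of treated animals / mean death day of control animals.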
# TLX-5 [9] = assay: In vivo antitumor activity against the TLX5 lymphoma cell line in mouse species CBA/CA after intraperitoneal administration (inoculum cells-2x10E5,sc) at the dose of 20 mg/kg; type: functional; how it was run: as §2
# TLX-5 [10] = assay: (§3) In vivo antitumor activity against the TLX5 lymphoma cell line in mouse species CBA/CA after intraperitoneal administration (inoculum cells-2x10E5,sc) at the dose of 40 mg/kg; type: functional; how it was run: as §2
# TLX-5 [11] = assay: In vivo antitumor activity against the TLX5 lymphoma cell line in mouse species CBA/CA after intraperitoneal administration (inoculum cells-2x10E5,sc) at the dose of 80 mg/kg; type: functional; how it was run: as §2
# TLX-5 [12] = assay: In vivo antitumor activity against the TLX5 lymphoma cell line in mouse species CBA/CA after intraperitoneal administration (inoculum cells-2x10E5,sc) at the dose of 10 mg/kg on 5th day; type: functional
# TLX-5 [13] = assay: (§4) In vivo antitumor activity against the TLX5 lymphoma cell line in mouse species CBA/CA after intraperitoneal administration (inoculum cells-2x10E5,sc) at the dose of 160 mg/kg on 5th day; type: functional
# TLX-5 [14] = assay: In vivo antitumor activity against the TLX5 lymphoma cell line in mouse species CBA/CA after intraperitoneal administration (inoculum cells-2x10E5,sc) at the dose of 20 mg/kg on 5th day; type: functional
# TLX-5 [15] = assay: (§5) In vivo antitumor activity against the TLX5 lymphoma cell line in mouse species CBA/CA after intraperitoneal administration (inoculum cells-2x10E5,sc) at the dose of 40 mg/kg on 5th day; type: functional
# TLX-5 [16] = assay: In vivo antitumor activity against the TLX5 lymphoma cell line in mouse species CBA/CA after intraperitoneal administration (inoculum cells-2x10E5,sc) at the dose of 80 mg/kg on 5th day; type: functional
# TLX-5 [17] = assay: In vivo antitumor activity against the TLX5 lymphoma cell line in mouse species CBA/CA after intraperitoneal administration (inoculum cells-2x10E5,ip) at the dose of 80 mg/kg; type: functional; how it was run: as §2
# TLX-5 [18] = assay: In vivo antitumor activity against the TLX5 lymphoma cell line in mouse species CBA/CA after intraperitoneal administration (inoculum cells-2x10E5,ip) at the dose of 160 mg/kg on 5th day; type: functional
# TLX-5 [19] = assay: In vivo antitumor activity against the TLX5 lymphoma cell line in mouse species CBA/CA after intraperitoneal administration (inoculum cells-2x10E5,ip) at the dose of 320 mg/kg on 5th day; type: functional
# TLX-5 [20] = assay: In vivo antitumor activity against the TLX5 lymphoma cell line in mouse species CBA/CA after intraperitoneal administration (inoculum cells-2x10E5,ip) at the dose of 80 mg/kg on 5th day; type: functional
# TLX-5 [21] = assay: In vivo antitumor activity against the TLX5 lymphoma cell line in mouse species CBA/CA after intraperitoneal administration (inoculum cells-2x10E5,sc) at the dose of 160 mg/kg
# L1210 [22] = assay: In vivo antitumor activity against the L1210 leukemia cell line in mouse species B6D2F1 after peroral administration (inoculum cells-10E5,ip at the dose of 160 mg/kg; type: functional; settings: route oral
# L1210 [23] = assay: In vivo antitumor activity against the L1210 leukemia cell line in mouse species B6D2F1 after peroral administration (inoculum cells-10E5,ip) at the dose of 320 mg/kg; type: functional; settings: route oral
# L1210 [24] = assay: In vivo antitumor activity against the L1210 leukemia cell line in mouse species B6D2F1 after peroral administration (inoculum cells-10E5,ip) at the dose of 40 mg/kg; type: functional; settings: route oral
# L1210 [25] = assay: In vivo antitumor activity against the L1210 leukemia cell line in mouse species B6D2F1 after peroral administration (inoculum cells-10E5,ip) at the dose of 80 mg/kg; type: functional; settings: route oral
# L1210 [26] = assay: In vivo antitumor activity against the L1210 leukemia cell line in mouse species B6D2F1 after peroral administration (inoculum cells-10E5,ip)at the dose of 320 mg/kg on 7th day; type: functional; settings: route oral
# How it was run: (§6)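 B6D2F1 mice were inoculated with 10^5 L1210 leukemia cells, ip or iv as the line states. Compound was given orally as a suspension in 1% (carboxymethyl)cellulose in water, dosed on day 1 or 3, over 28–39 days. T/C% = mean death day of treated/mean death day of controls. Survivors to the end were counted in groups of 7–8.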
# L1210 [27] = assay: In vivo antitumor activity against the L1210 leukemia cell line in mouse species B6D2F1 after peroral administration (inoculum cells-10E5,ip) at the dose of 80 mg/kg on 8th day; type: functional; settings: route oral; how it was run: as §6
# L1210 [28] = assay: In vivo antitumor activity against the L1210 leukemia cell line in mouse species B6D2F1 after peroral administration (inoculum cells-10E5,ip) at the dose of 160 mg/kg on 8th day; type: functional; settings: route oral; how it was run: as §6
# L1210 [29] = assay: In vivo antitumor activity against the L1210 leukemia cell line in mouse species B6D2F1 after peroral administration (inoculum cells-10E5,ip) at the dose of 40 mg/kg on 8th day; type: functional; settings: route oral; how it was run: as §6
# TLX-5 [30] = assay: as §4; type: functional; how it was run: as §2; remark: listed apart in the source
# TLX-5 [31] = assay: In vivo antitumor activity against the TLX5 lymphoma cell line in mouse species CBA/CA after intraperitoneal administration (inoculum cells-2x10E5,sc) at the dose of 320 mg/kg; type: functional; how it was run: as §2
# TLX-5 [32] = assay: as §1; type: functional; remark: listed apart in the source
# How it was run: (§7)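 CBA/CA mice were implanted sc with 2 × 10^5 TLX5 lymphoma cells. Compound was given ip on day 3 in 10% Me2SO in arachis oil, over 60 days, in groups of 5. T/C% = mean death day of treated/mean death day of controls. Survivors to day 60 were counted.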
# TLX-5 [33] = assay: In vivo antitumor activity against the TLX5 lymphoma cell line in mouse species CBA/CA after intraperitoneal administration (inoculum cells-2x10E5,sc) at the dose of 320 mg/kg on 5th day; type: functional
# L1210 [34] = assay: In vivo antitumor activity against the L1210 leukemia cell line in mouse species B6D2F1 after peroral administration (inoculum cells-10E5,iv) at the dose of 200 mg/kg; type: functional; settings: route oral
# L1210 [35] = assay: In vivo antitumor activity against the L1210 leukemia cell line in mouse species B6D2F1 after peroral administration (inoculum cells-10E5,iv) at the dose of 100 mg/kg; type: functional; settings: route oral
# L1210 [36] = assay: In vivo antitumor activity against the L1210 leukemia cell line in mouse species B6D2F1 after peroral administration (inoculum cells-10E5,iv) at the dose of 50 mg/kg; type: functional; settings: route oral
# L1210 [37] = assay: In vivo antitumor activity against the L1210 leukemia cell line in mouse species B6D2F1 after peroral administration (inoculum cells-10E5,iv) at the dose of 100 mg/kg on 7th day; type: functional; settings: route oral; how it was run: as §6
# L1210 [38] = assay: In vivo antitumor activity against the L1210 leukemia cell line in mouse species B6D2F1 after peroral administration (inoculum cells-10E5,iv) at the dose of 200 mg/kg on 7th day; type: functional; settings: route oral; how it was run: as §6
# L1210 [39] = assay: In vivo antitumor activity against the L1210 leukemia cell line in mouse species B6D2F1 after peroral administration (inoculum cells-10E5,iv) at the dose of 50 mg/kg on 7th day; type: functional; settings: route oral; how it was run: as §6
# TLX-5 [40] = assay: as §5; type: functional; how it was run: as §2; remark: listed apart in the source
# TLX-5 [41] = assay: as §3; type: functional; how it was run: as §7; remark: listed apart in the source
structure (smiles),measurement,setting,value
CCOC(=O)c1ncn2c(=O)n(CCCl)nnc12,T/C,L1210 [1],137%
same,T/C,L1210 [2],113%
same,T/C,L1210 [3],120%
same,Survivors,L1210 [4],0
same,Survivors,L1210 [5],0
same,Survivors,L1210 [6],0
same,T/C,TLX-5 [7],89%
same,T/C,TLX-5 [8],113%
same,T/C,TLX-5 [9],98%
same,T/C,TLX-5 [10],104%
same,T/C,TLX-5 [11],91%
same,Survivors,TLX-5 [12],0
same,Survivors,TLX-5 [13],0
same,Survivors,TLX-5 [14],0
same,Survivors,TLX-5 [15],0
same,Survivors,TLX-5 [16],0
O=C(NNc1ccccc1)c1ncn2c(=O)n(CCCl)nnc12,T/C,TLX-5 [17],107%
same,Survivors,TLX-5 [18],0
same,Survivors,TLX-5 [19],0
same,Survivors,TLX-5 [20],0
same,T/C,TLX-5 [21],169%
O=C(O)c1ncn2c(=O)n(CCCl)nnc12,T/C,L1210 [22],107%
same,T/C,L1210 [23],106%
same,T/C,L1210 [24],102%
same,T/C,L1210 [25],101%
same,Survivors,L1210 [26],0
same,Survivors,L1210 [27],0
same,Survivors,L1210 [28],0
same,Survivors,L1210 [29],0
same,T/C,TLX-5 [30],108%
same,T/C,TLX-5 [9],102%
same,T/C,TLX-5 [31],223%
same,T/C,TLX-5 [10],103%
same,T/C,TLX-5 [11],106%
same,Survivors,TLX-5 [32],0
same,Survivors,TLX-5 [14],0
same,Survivors,TLX-5 [33],0
same,Survivors,TLX-5 [15],0
same,Survivors,TLX-5 [16],0
CONC(=O)c1ncn2c(=O)n(CCCl)nnc12,T/C,L1210 [34],205%
same,T/C,L1210 [35],179%
same,T/C,L1210 [36],117%
same,Survivors,L1210 [37],0
same,Survivors,L1210 [38],0
same,Survivors,L1210 [39],0
same,T/C,TLX-5 [8],>325%
same,T/C,TLX-5 [9],103%
same,T/C,TLX-5 [40],116%
same,T/C,TLX-5 [11],185%
same,Survivors,TLX-5 [13],3
same,Survivors,TLX-5 [14],0
same,Survivors,TLX-5 [33],0
same,Survivors,TLX-5 [41],0
same,Survivors,TLX-5 [16],0
